Read-outs that look alike come from different tables or passages of the source. One block for each compound: values may come before it.
Legend:
DR5 [1] = assay: DR5 immunoblot, MDA-MB-468 cells; type: cell-based; conditions: MDA-MB-468, 24 h; for Effect on DDA-induced DR5 upregulation and oligomerization: with 2.5 μM dMtcyDTDO, 20 μM CEAPIN-A7, 10 μM KIRA-6, 10 μM AMG-44; for DR5 levels and disulfide bonding (electrophoretic mobility): non-reducing immunoblot, dFtcyDTDO 2.5 μM, Tunicamycin 500 ng/ml, PERKi alone
DR5 [2] = assay: DR5 immunoblot with autophagy/lysosome inhibitors; type: cell-based; conditions: inhibitor alone, absence of DDA treatment, versus vehicle
WM793 melanoma cells = assay: MTT cell viability assay, WM793; type: cell-based; conditions: 72 h
In short: (§1)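 Cells in 10% FBS–DMEM were seeded at 7,500 per well and kept 24 h at 37°C, then exposed to test compound for 72 h at 37°C. After medium removal they received 0.5 mg/ml MTT in PBS for 1 h at 37°C. Formazan was dissolved in DMSO and absorbance read at 570 and 690 nm. At least quadruplicate technical and three biological replicates were run.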

MET [3] = assay: MET/PCSK9 maturation; type: cell-based; conditions: HepG2, PERKi alone 1 μM, 24 h
In short: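 HepG2 cells were grown in 10% FBS–DMEM at 37°C and 5% CO₂, then treated for 24 h. Cell lysates were run on immunoblots, under reducing conditions for MET.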

MET [4] = assay: MET/PCSK9 maturation; type: cell-based; conditions: MDA-MB-468, PERKi alone 1 μM, 24 h
protein synthesis = assay: Protein synthesis assay; type: cell-based; conditions: 24 h pre-treatment, 2 h pulse
[5] = system: MDA-MB-468 breast cancer cells; assay: MTT cell viability assay, MDA-MB-468; type: cell-based; conditions: 72 h
In short: as §1

DcR2 = DcR2 immunoblot; type: cell-based; conditions: after dFtcyDTDO treatment
DR5 [6] = assay: DR5 immunoblot, MCF10A cells; type: cell-based; conditions: non-transformed MCF10A, 2.5 μM, 24 h, reducing immunoblot
DR5 [7] = assay: DR5 immunoblot, T47D cells; type: cell-based; conditions: 2.5 μM, 24 h, reducing immunoblot
DR5 [8] = assay: DR5 immunoblot, HaCaT keratinocytes; type: cell-based, human; conditions: 2.5 μM, 24 h, reducing immunoblot
[9] = Metabolic stability in human liver microsomes; conditions: supplemented with NADPH (1 mM); substrate 10 μM; 1 mg/ml protein
012/LVM2/LR10 tumors = assay: 012/LVM2/LR10 xenograft tumor study, H&E tumor histology; type: in vivo; conditions: 10 mg/kg dMtcyDTDO, 20 days, mice bearing 012/LVM2/LR10 tumors, versus vehicle

Compound: Cc1ccc2cc(-c3c(C)ccc(C(=O)c4c(-c5ccccc5)n(C)n(-c5ccccc5)c4=O)c3N)ccc2n1 [AMG44]
- Effect on DDA-induced DR5 upregulation and oligomerization (DR5 [1]): potentiated DDA-induced DR5 upregulation and oligomerization

Compound: CO/C1=C\C(C)=C\[C@@H](C)[C@@H](O)[C@@H](C)C/C(C)=C/C=C/[C@H](OC)[C@@H]([C@@H](C)[C@@H](O)[C@H](C)[C@@]2(O)C[C@@H](O)[C@H](C)[C@@H](C(C)C)O2)OC1=O [Bafilomycin A1]
- DR5 levels (DR5 [2]): increased levels of monomeric and oligomeric DR5 isoforms

Compound: O=C(Nc1cnn(Cc2ccc(C(F)(F)F)cc2C(F)(F)F)c1)c1cc(-c2ccco2)on1 [CEAPIN-A7]
- Effect on DDA-induced DR5 upregulation and oligomerization (DR5 [1]): without effect

Compound: CCN(CC)CCCC(C)Nc1ccnc2cc(Cl)ccc12 (stereo not drawn) [Chloroquine]
- DR5 levels (DR5 [2]): increased DR5 levels

Compound: CC(C)(C)c1nc(-c2ccc(NC(=O)Nc3cccc(C(F)(F)F)c3)c3ccccc23)c2c(N)nccn12 [KIRA-6]
- Effect on DDA-induced DR5 upregulation and oligomerization (DR5 [1]): negated DR5 and TNFR1 upregulation by DDA treatment

Compound: Cn1cc(-c2ccc3c(c2)CCN3C(=O)Cc2cccc(C(F)(F)F)c2)c2c(N)ncnc21 [PERKi]
- Cell viability (MTT) (WM793 melanoma cells; PERKi alone): little effect on cell viability
- Effect on dFtcyDTDO cytotoxicity (MTT) (WM793 melanoma cells; combination with dFtcyDTDO): strongly potentiated dFtcyDTDO cytotoxicity
- DR5 levels and disulfide bonding (electrophoretic mobility) (DR5 [1]): no discernable effect
- MET or PCSK9 processing (MET [3]): no effect on MET or PCSK9 processing
- MET or PCSK9 processing (MET [4]): no effect on MET or PCSK9 processing
- Protein synthesis (3H-Leucine incorporation) in the presence of Tunicamycin (protein synthesis): increased protein synthesis
- Protein synthesis (3H-Leucine incorporation) in the presence of dFtcyDTDO (protein synthesis): further decreased protein synthesis
- Cell viability (MTT) ([5]; PERKi alone): little effect on cell viability
- Effect on dFtcyDTDO cytotoxicity (MTT) ([5]; combination with dFtcyDTDO): strongly potentiated dFtcyDTDO cytotoxicity

Compound: CC(C)(O)CNc1ncc(-c2ccnc(Nc3ccnc(Cl)c3)n2)c(CC2CC2)n1 [VPS34i]
- DR5 levels (DR5 [2]): increased DR5 expression to a similar extent as Bafilomycin

- t1/2 in human liver microsomes: > 60 min
Compound: O=S1(=O)CC2CC(F)C(F)CC2CS1 (stereo not drawn) [dFtcyDTDO]
- DR5 levels and disulfide bonding (electrophoretic mobility) (DR5 [1]): altered DR5 levels and disulfide bonding
- DcR2 levels (DcR2): upregulation of DcR2
- DR5 levels (DR5 [6]): did not increase DR5 levels
- DR5 levels (DR5 [7]): increased DR5 levels
- DR5 levels (DR5 [8]): did not increase DR5 levels

Compound: CO[C@H]1C[C@@H]2CS(=O)(=O)SC[C@H]2C[C@@H]1OC [dMtcyDTDO]
- t1/2 in human liver microsomes [9]: 47.9 min
- Breast tumor tissue histology (H&E) (012/LVM2/LR10 tumors): extensive death of tumor tissue
- DR5 levels (DR5 [6]): did not increase DR5 levels
- DR5 levels (DR5 [8]): did not increase DR5 levels

- t1/2 in human liver microsomes: 11.9 min
Compound: O=S1(=O)CC2CCCCC2CS1 (stereo not drawn) [tcyDTDO]

Compound: Tunicamycin
- DR5 levels and disulfide bonding (electrophoretic mobility) (DR5 [1]): increased DR5 levels without altering its mobility
